Measurements from ChEMBL document CHEMBL2321752, “A potent and highly efficacious Bcl-2/Bcl-xL inhibitor” (J Med Chem, 2013).
The source made the active and inactive calls. No cut-off for these calls is given here.

Columns and labels:
NCI-H1417 = experiment: Cytotoxicity against human NCI-H1417 cells assessed as growth inhibition after 4 days by WST assay; assay type: functional, cell-based; details: NCI-H1417, 96 h
Summary of the method: (§1)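 Human small-cell lung cancer line from ATCC, kept in RPMI-1640 with 10% FBS. Cells were exposed to serial compound concentrations for 4 days. WST-8 dye was then added for a further 1–2 h and absorbance read at 450 nm. IC50 was derived from absorbance of treated versus untreated cells. At least three independent experiments per cell line; standard deviation reported.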

NCI-H187 = experiment: Cytotoxicity against human NCI-H187 cells assessed as growth inhibition after 4 days by WST assay; assay type: functional, cell-based; details: NCI-H187, 96 h; summary of the method: as §1
NCI-H146 [1] = experiment: Antitumor activity against human NCI-H146 cells xenografted in SCID mouse assessed as tumor regression at 15 mg/kg, iv administered 5 days per week for 2 weeks; assay type: functional, organism-based; parameters: dose 15 mg/kg
Summary of the method: (§2)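 H146 cells (5×10^6, with Matrigel) implanted subcutaneously on the dorsal side of SCID mice, one tumor per mouse. Mice with tumors of 100–150 mm³ were randomized into groups of 8, mean volume 126 mm³. Vehicle or compound given intravenously at 15 mg/kg, daily, 5 days/week for 2 weeks. Tumor volume was followed over time.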

Mus musculus [2] = experiment: Toxicity in SCID mouse xenografted with human NCI-H146 cells assessed as weight loss at 15 mg/kg, iv administered 5 days per week for 2 weeks; assay type: organism-based; parameters: dose 15 mg/kg, route intravenous; details: in vivo
Summary of the method: (§3)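 SCID mice carried subcutaneous H146 xenografts, 8 per group, starting mean tumor volume 126 mm³. Dosing was intravenous at 15 mg/kg, daily, 5 days/week for 2 weeks. Body weight and other signs of toxicity were monitored during and after treatment.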

Mus musculus [3] = experiment: Toxicity in SCID mouse xenografted with human NCI-H146 cells 15 mg/kg, iv administered 5 days per week for 2 weeks; assay type: organism-based; parameters: dose 15 mg/kg, route intravenous; details: in vivo; summary of the method: as §3
Mus musculus [4] = experiment: Toxicity in SCID mouse 15 mg/kg, iv administered 5 days per week for 2 weeks; assay type: organism-based; parameters: dose 15 mg/kg, route intravenous; details: in vivo
Summary of the method: (§4)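 Tolerability run in non-tumor-bearing SCID mice. Compound given intravenously at 15 or 25 mg/kg, daily, 5 days a week for 2 weeks. Weight loss and other signs of toxicity were followed during and after treatment, and the maximum tolerated dose was set from weight loss.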

[5] = Antitumor activity against human NCI-H146 cells xenografted in SCID mouse assessed as tumor volume at 15 mg/kg, iv administered 5 days per week for 2 weeks measured on day 117 (reference value: 130 mm'3); assay type: functional; summary of the method: as §2
NCI-H146 [6] = experiment: Antitumor activity against human NCI-H146 cells xenografted in SCID mouse assessed as tumor regression at 15 mg/kg, iv administered 5 days per week for 2 weeks measured on day 62; assay type: functional, organism-based; parameters: dose 15 mg/kg; summary of the method: as §2
[7] = Toxicity in iv dosed SCID mouse assessed as weight loss administered 5 days per week for 2 weeks; assay type: organism-based; details: in vivo
Summary of the method: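 Maximum tolerated dose study in SCID mice. Compound was given intravenously at 15 or 25 mg/kg, daily, 5 days a week for 2 weeks. Body weight loss and other signs of toxicity were monitored during and after treatment.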

Mus musculus [8] = experiment: Toxicity in SCID mouse assessed as weight loss at 25 mg/kg, iv administered 5 days per week for 2 weeks relative to control; assay type: organism-based; parameters: dose 25 mg/kg, route intravenous; details: in vivo; summary of the method: as §4
Mus musculus [9] = experiment: Toxicity in SCID mouse assessed as weight loss at 15 mg/kg, iv administered 5 days per week for 2 weeks relative to control; assay type: organism-based; parameters: dose 15 mg/kg, route intravenous; details: in vivo; summary of the method: as §4
[10] = molecular target: Induced myeloid leukemia cell differentiation protein Mcl-1 (Homo sapiens, UniProt Q07820); experiment: Binding affinity to MCL1 (unknown origin) after 2 hrs by fluorescence polarization assay
Summary of the method: (§5)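 Competitive FP binding assay. Preformed protein/fluorescent probe complexes were used at 1.5/1 nM for Bcl-2, 10/2 nM for Bcl-xL and 20/2 nM for Mcl-1. These were mixed with serially diluted inhibitor and shaken gently for 2 h at room temperature before millipolarization was read. IC50 came from nonlinear regression, and Ki was calculated from IC50.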

[11] = Cytotoxicity against human NCI-H146 cells assessed as growth inhibition after 4 days by WST assay; assay type: functional, cell-based; details: NCI-H146, 96 h
Bcl-2-like protein 1 = Bcl-2-like protein 1 (Homo sapiens, UniProt Q07817); experiment: Binding affinity to BCL-XL (unknown origin) after 2 hrs by fluorescence polarization assay; summary of the method: as §5
[12] = molecular target: Apoptosis regulator Bcl-2 (Homo sapiens, UniProt P10415); experiment: Binding affinity to BCL2 (unknown origin) after 2 hrs by fluorescence polarization assay; summary of the method: as §5
NCI-H146 [13] = experiment: Induction of apoptosis in human NCI-H146 cells xenografted in SCID mouse assessed as increase in PARP cleavage at 15 mg/kg, iv after 3 to 6 hrs by Western blotting analysis; assay type: functional, organism-based; parameters: dose 15 mg/kg
Summary of the method: (§6)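 SCID mice bearing subcutaneous H146 xenografts of about 100 mm³ got a single intravenous dose of 15 mg/kg or vehicle. Tumors were harvested at 3, 6 or 24 h. Western blot then measured total and cleaved PARP and caspase-3.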

NCI-H146 [14] = experiment: Induction of apoptosis in human NCI-H146 cells xenografted in SCID mouse assessed as increase in caspase-3 cleavage at 15 mg/kg, iv after 3 to 6 hrs by Western blotting analysis; assay type: functional, organism-based; parameters: dose 15 mg/kg; summary of the method: as §6
NCI-H1963 = experiment: Cytotoxicity against human NCI-H1963 cells assessed as growth inhibition after 4 days by WST assay; assay type: functional, cell-based; details: NCI-H1963, 96 h; summary of the method: as §1

Sequence of Bcl-2-like protein 1 (Q07817 whole entry): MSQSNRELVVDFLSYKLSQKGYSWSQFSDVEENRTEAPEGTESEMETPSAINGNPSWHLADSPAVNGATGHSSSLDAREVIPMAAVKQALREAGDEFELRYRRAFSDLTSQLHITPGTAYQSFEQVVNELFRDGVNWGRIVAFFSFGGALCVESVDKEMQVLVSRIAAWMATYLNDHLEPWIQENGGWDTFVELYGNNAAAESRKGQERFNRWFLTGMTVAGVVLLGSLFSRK
Sequence of Apoptosis regulator Bcl-2 (P10415 whole entry): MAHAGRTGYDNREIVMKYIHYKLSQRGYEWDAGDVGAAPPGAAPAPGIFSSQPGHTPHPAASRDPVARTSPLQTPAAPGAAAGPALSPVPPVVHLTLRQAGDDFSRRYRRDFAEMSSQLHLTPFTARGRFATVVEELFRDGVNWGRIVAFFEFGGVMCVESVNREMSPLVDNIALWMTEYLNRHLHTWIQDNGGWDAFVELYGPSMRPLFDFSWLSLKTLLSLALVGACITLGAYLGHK
Sequence of Induced myeloid leukemia cell differentiation protein Mcl-1 (Q07820 whole entry): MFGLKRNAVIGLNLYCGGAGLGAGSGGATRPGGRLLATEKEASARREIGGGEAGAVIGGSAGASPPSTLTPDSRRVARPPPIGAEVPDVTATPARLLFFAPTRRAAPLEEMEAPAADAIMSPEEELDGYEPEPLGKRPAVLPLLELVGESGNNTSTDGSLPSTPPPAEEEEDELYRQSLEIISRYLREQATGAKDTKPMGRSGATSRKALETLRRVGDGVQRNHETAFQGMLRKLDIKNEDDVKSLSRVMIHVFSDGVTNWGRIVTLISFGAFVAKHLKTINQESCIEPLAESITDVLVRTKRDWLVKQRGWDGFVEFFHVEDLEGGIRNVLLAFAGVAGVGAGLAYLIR

Cc1c(C(=O)NS(C)(=O)=O)c(-c2cccc(N3CCN(c4ccc(NS(=O)(=O)c5ccc(N[C@H](CCN(C)C)CSc6ccccc6)c([N+](=O)[O-])c5)cc4)CC3)c2)c(-c2ccc(Cl)cc2)n1C(C)C
IC50 (NCI-H1417): 2.3 nM
IC50 (NCI-H187): 1.4 nM
Activity (NCI-H146 [1]): Active
Activity (Mus musculus [2]): Non-toxic
Activity (Mus musculus [3]): Non-toxic
Activity (Mus musculus [4]): Non-toxic
Activity [5]: 47 mm3
Activity (NCI-H146 [6]): Active
MTD at 2 weeks [7]: 15 mg/kg
Activity (Mus musculus [8]): 10%
Activity (Mus musculus [9]): < 5%
IC50 [10]: > 2000 nM
IC50 [11]: 1.3 nM
IC50 (Bcl-2-like protein 1): 6.9 nM
Ki (Bcl-2-like protein 1): < 1 nM
IC50 [12]: 1.8 nM
Ki [12]: < 1 nM
Activity (NCI-H146 [13]): Active
Activity (NCI-H146 [14]): Active
IC50 (NCI-H1963): 1 nM
